H69AR growth 86K = growth inhibitors of human H69AR lung tumor cells | viability, % at 10 µM | H69AR lung tumor viability, ATP luminescence, 72 h; hits give low values | 6% of 85,000 active;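 active = viability at or below 40%; inactive = viability above 40%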;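 note: multidrug resistant small cell line overexpressing MRP-1 efflux transporter; 100% = mean luminescence of untreated control wells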
HCT116 PTEN-null = PTEN-deleted cell growth suppression; 1.2% of 140,000 active; viability, % at 10 µM; HCT116 PTEN-null viability, CellTiter-Glo, 60 h; hits give low values;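 active = viability at or below a set limit, 4 SD under the median of all tested compounds, cut at about 3.7% in these data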;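 note: PTEN knockout HCT116 line with beta catenin targeted HCT116 as companion control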
HCT116 bCat-KO = beta-catenin-lacking colon tumor cell growth suppression | HCT116 beta-catenin knockout viability, CellTiter-Glo, 60 h; hits give low values | viability, % at 10 µM | 1.5% of 140,000 active | AID 818;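 active = viability at or under a set limit, the compound median less 4 SD, cut at about 6% in these data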;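 note: 0% = Hyamine 1622 control at 20 µM and 100% = untreated cell control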
HUVEC inhibit = inhibitors of human endothelial cell proliferation; HUVEC proliferation, CellTiter-Glo luminescence, 72 h; hits give low values; viability, % at 10 µM (by protocol); 1.1% of 86,000 active;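 active = viability at or below 30%; inactive = viability above 30%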;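 note: 100% = median luminescence of DMSO-only cell control wells on each plate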
Lung fibro prol = blocks proliferation of human lung fibroblasts | LL 47 human lung fibroblast viability, ATP luminescence; hits give low values | viability, % at 10 µM | 1.1% of 85,000 active | AID 719;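 active = viability at or below 50% in the single dose screen; inactive = viability above 50%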;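 note: compound exposure lasted 72 h before the ATP readout; 100% = median luminescence of untreated cell-only wells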
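Test system: LL 47 human lung fibroblasts / Quantity: 1,150 cells in each well / Medium: IMEM growth medium with 15% fetal bovine serum / Incubation: 72 h compound exposure at 37 °C after overnight plating / Detection: CellTiter-Glo luminescence measuring cellular ATP / Read-out: % viability versus median cells-only luminescence / Benchmarks: cell-only wells, no compound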
* marks the source's active call; other numbers are inactive results; · = no result given. The full list was thinned out, with hits kept by preference.

SMILES	H69AR growth 86K	HCT116 PTEN-null	HCT116 bCat-KO	HUVEC inhibit	Lung fibro prol
Cc1ccccc1/C=N/Nc1ccnc2cc(Cl)ccc12	·	7	11	·	·
N=c1c2c(-c3ccccc3)c(-c3ccccc3)n(Cc3ccco3)c2ncn1Cc1ccccc1	9.9*	1.9*	1.1*	2.1*	32*
Cc1nn(Cc2c(Cl)cccc2Cl)c(Cl)c1/C=C/C(=O)OCC(=O)NCC(F)(F)F	·	4	4.2*	·	·
CCOC(=O)c1ccc(NC(=S)N2CCSC2c2ccc(Br)cc2)cc1 (configuration not stated)	·	67	70	·	·
CC(C)(C)c1ccc(C(=O)CC(=O)c2cc(Cl)ccc2O)cc1	25*	24	29	7.6*	46*
COC(=O)CSC1=NS(=O)(=O)c2ccccc21	37*	99	103	80	69
Cc1cc(Nc2nc3ccccc3nc2Cl)n(-c2ccc([N+](=O)[O-])cc2)n1	21*	38	20	67	68
CCCCN(CC)S(=O)(=O)c1ccc(C(=O)N=c2sc3cc(NC(C)=O)ccc3n2C)cc1	·	0.7*	0.6*	·	·
CCOc1cc(C(=O)Nc2cnccn2)cc(OCC)c1OCC	24*	29	32	75	96
CCOC(=O)C1=NN(c2cccc(Cl)c2)C2=NC(C)=C(C(=O)OC)C(c3cccs3)N12 (configuration not stated)	89	99	98	91	103
Cc1nc(-c2ccccc2)nc2[nH]c(-c3ccccc3)cc(=O)c12	15*	87	91	55	96
CC1(C(=O)NCc2ccccn2)C=CCN1C(=O)c1ccccc1 (configuration not stated)	·	75	73	·	·
Cc1ccc(C(NC(=O)N2CCOCC2)C(Cl)Cl)cc1F (configuration not stated)	·	93	94	·	·
Cc1cccn2c(=O)c3cc(C(=O)NCc4ccco4)c(=N)n(CCc4ccccc4)c3nc12	31*	·	·	56	59
CCCc1nc(SCC(=O)N2CCC(Cc3ccccc3)CC2)c2c(=O)n(C)c(=O)n(C)c2n1	42	1.4*	8	3.2*	105
N#CCSc1nc2ccccc2c2nc3ccccc3n12	·	9	5.8*	·	·
N#C/C(=C/c1ccc(N2CCCCCC2)o1)c1cccc(F)c1	37*	69	47	95	87
O=C(Nc1ccc(Cl)cc1)c1cnc(-c2ccccc2)nc1-c1ccccc1	·	2.7*	0.9*	·	·
COc1ccc(-c2cn[nH]c2-c2ccc(OCc3ccc([N+](=O)[O-])cc3)cc2O)cc1	·	36	51	·	·
CCCc1cc2c(=O)n(NC(=O)c3nn(C)cc3[N+](=O)[O-])c(C)nc2s1	·	109	93	·	·
CCn1cc([N+](=O)[O-])c(C(=O)N2N=C(c3ccc4ccccc4c3)CC2c2ccccc2O)n1 (configuration not stated)	86	5	3.2*	15*	80
CCOC(=O)Nc1ccc2c(c1)N(C(=O)N1CCN(C)CC1)c1ccccc1S2	103	86	85	69	83
CCCN(Cc1cc2cc(OC)ccc2[nH]c1=O)C(=O)c1ccncc1	25*	66	74	80	85
COc1ccccc1CNC(=O)C1CCN(Cc2nc(-c3ccc(Cl)cc3)oc2C)CC1	66	·	·	42	103
Cc1cccc(OCc2n[nH]c(=S)n2C2CCCCC2)c1	22*	77	82	64	84
SMILES	H69AR growth 86K	HCT116 PTEN-null	HCT116 bCat-KO	HUVEC inhibit	Lung fibro prol
Cc1ccnc(SCCn2c(Br)nc3c2c(=O)n(C)c(=O)n3C)n1	94	·	·	100	99
Cc1ccc(S(=O)(=O)N(C(=O)c2ccncc2)c2ccc(OC(=O)c3ccncc3)c3ccccc23)cc1	·	6	9	·	·
COC(=O)NNC(=O)c1ccc(C)c(Br)c1	·	98	90	·	·
CC1CCc2sc(C(=O)Nc3nnc(SCc4ccc(F)cc4)s3)cc2C1 (configuration not stated)	77	94	92	82	105
COc1cc(-c2ncc3ccccn23)cc(OC)c1OC	·	90	84	·	·
COc1cc(C(=O)N/N=C2\CCS(=O)(=O)c3ccc(F)cc32)cc(OC)c1OC	·	90	96	·	·
CCOC(=O)c1cccc(NC(=O)c2cncc(Br)c2)c1	·	95	96	·	·
CCCCCCc1cc2cc(C(=O)Nc3cccc(OC)c3)c(=O)oc2cc1O	·	5	5.3*	·	·
Cc1ccccc1N(C(=O)Cn1nnc(-c2cccs2)n1)C(C(=O)NCCC(C)C)c1ccco1 (configuration not stated)	69	69	51	90	89
Cc1cccc2c1NC(=O)/C2=C\C(=O)c1cccs1	2.1*	2.2*	4.9*	29*	6.1*
COc1ccc(-c2nnn(CC(=O)NCc3ccccc3)n2)cc1OC	95	86	86	99	92
O=C(/C(=C\c1ccccc1)c1nc2ccccc2[nH]1)c1ccc(Cl)cc1	·	1.9*	2.2*	·	·
CC1(C)OC(=O)N(c2ccccc2)C12C=Cc1cc(Br)ccc1O2 (configuration not stated)	18*	52	66	100	91
COc1ccc(NC(=O)COn2nnc3ccc(Cl)cc32)cc1OC	39*	83	88	93	86
CN(C)C=Nc1ncc2c3ccccc3n(CCN(C)C)c2c1C#N	54	20	24	65	63
COCCN(C(=O)C(F)(F)F)C(C(=O)NC1CCCCC1)c1ccco1 (configuration not stated)	93	81	92	90	105
O=C(N1CCN(c2ccccn2)CC1)N1c2ccccc2Sc2ccccc21	34*	13	9	26*	55
CCN(C(=O)CN1CCN(S(=O)(=O)c2cc(Cl)ccc2Cl)CC1)c1c(N)n(Cc2ccccc2)c(=O)[nH]c1=O	·	98	90	·	·
O=C(c1ccc(COc2c(F)c(F)c(F)c(F)c2F)o1)N1CCN(Cc2ccc3c(c2)OCO3)CC1	28*	76	85	94	93
CCOC(=O)c1c(C)[nH]c(C(=O)CSc2nnc(-c3cccs3)n2Cc2ccccc2)c1C	4.9*	95	87	52	79
COc1nc(-c2ccccc2)ccc1-c1noc(-c2ccccc2)n1	72	95	96	93	102
O=C(N/N=C/c1ccc2c(c1)OCO2)C(O)c1ccccc1 (configuration not stated)	·	95	83	·	·
COc1ccc(CNC(=O)c2cc3c(=O)n4ccccc4nc3n(Cc3cccnc3)c2=N)cc1	27*	76	81	88	91
CN(C)C(=O)c1ccc(NC(=O)c2cccnc2)cc1	39*	108	100	104	93
Cc1cccn2c(=O)c3cc(C(=O)NCc4ccco4)c(=N)n(C(C)C)c3nc12	70	71	68	94	100
CCOc1ccc(-c2nnn(CC(=O)Nc3ccccc3OC)n2)cc1OCC	11*	99	116	42	78
O=[N+]([O-])c1ccc(-n2nnnc2-c2ccccc2)c([N+](=O)[O-])c1	·	0.6*	0.6*	·	·
CCOC(=O)c1ccccc1NC(=O)CSc1nc2c(c(=O)n(C)c(=O)n2C)n1C	32*	97	101	107	·

Screens (PubChem BioAssay)
